From publication PMC10793096 (Acta Pharmaceutica Sinica. B, 2023)
Where two headings read alike, the source gives them in different places.

Assays:
[1] = test system: MRC-5 (human lung fibroblasts, non-cancerous); conditions: read-out: IC50 MRC-5; taken from the literature; cited from earlier work
[2] = test system: CT26 (murine colon carcinoma) cell line; experiment: Colorimetric MTT cytotoxicity assay, CT26; assay type: cell-based
[3] = test system: MCF-7 (human breast adenocarcinoma) cell line; experiment: Colorimetric MTT cytotoxicity assay, MCF-7; assay type: cell-based; conditions: for IC50: Homo sapiens
[4] = test system: MRC-5 (human lung fibroblasts, non-cancerous); experiment: Colorimetric MTT cytotoxicity assay, MRC-5; assay type: cell-based; conditions: MRC5, 72 h, read-out: IC50 MRC-5
In short: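 MRC-5 cells from ATCC, trypsinized, seeded at 6000 cells/well (6 × 10^4 cells/mL), grown 24 h, then exposed 72 h to test compound serially diluted in complete medium. Medium replaced with MTT in media (5 mg/mL) for 45 min; formazan dissolved in DMSO, OD at 570 nm. T/C versus untreated cells; IC50 interpolated from concentration-effect curves; ≥3 independent experiments, triplicates per concentration.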

| SMILES | IC50 [1] | SF CT26 (selectivity factor) ([2]; IC50(MRC-5)/IC50(CT26)) | IC50 ([2]; Mus musculus, CT26, 72 h, read-out: IC50 CT26) | IC50 ([3]; MCF7, 72 h, read-out: IC50 MCF-7) | IC50 ([3]; MCF7, read-out: IC50s in both cancer cell lines) | SF MCF-7 (selectivity factor) ([3]; IC50(MRC-5)/IC50(MCF-7)) | IC50 [4] |
| --- | --- | --- | --- | --- | --- | --- | --- |
| CC(=O)O[C@H]1C(=O)[C@@]2(C)[C@H]([C@H](OC(=O)c3ccccc3)[C@]3(O)C[C@H](OC(=O)[C@H](O)[C@@H](NC(=O)c4ccccc4)c4ccccc4)C(C)=C1C3(C)C)[C@]1(OC(C)=O)CO[C@@H]1C[C@@H]2O [Paclitaxel] | 0.00261 µM |  |  |  |  |  |  |
| C=C(C)[C@H]1CC[C@@]2(C)CC[C@]3(C)C[C@H]4[C@@H](C)CC(=O)[C@H]4/C(C=O)=C\C[C@H]3[C@H]12 [compound 1, Variecolin] |  | 1.1 | 1 ± 0.3 µM | 1.4 ± 0.3 µM | 1 to 8 µM | 0.8 | 1.1 ± 0.2 µM |
